Measured values published in ChEMBL document CHEMBL4610004, “Lipidated α/Sulfono-α-AA heterogeneous peptides as antimicrobial agents for MRSA” (Bioorg Med Chem, 2020).
In brackets after ≈: the same amount, converted by molar mass. Activity calls are given as the source filed them. The rule behind the calls is not given here.

Experiments:
Staphylococcus aureus [1] = assay: Antibacterial activity against methicillin-resistant Staphylococcus aureus ATCC 33591 assessed as reduction in bacterial growth incubated for 18 hrs by broth microdilution method; settings: ATCC 33591, 18 h
[2] = Hemolytic activity in human RBC assessed as hemoglobin release incubated for 1 hr; format: ADME, cell-based, Erythrocyte; settings: red blood cells (erythrocytes)
Method in brief: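 Human red blood cells washed in PBS, pelleted at 1000g for 10 min, resuspended at 5% v/v. Compound serially diluted two-fold (50 µL) and mixed with 50 µL of the RBC suspension. Incubated 1 h at 37 °C, centrifuged 10 min at 3500 rpm, supernatant diluted with PBS, hemoglobin read at 540 nm. PBS defines 0% and 0.1% Triton X-100 defines 100% hemolysis. HC50 reported.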

[3] = Selectivity index, ratio of HC50 for human RBC to MIC for methicillin-resistant Staphylococcus aureus ATCC 33591; format: toxicity; settings: red blood cells (erythrocytes)
Method in brief: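 Selectivity = HC50 / MIC. For HC50, PBS-washed human RBCs (spun 1000g, 10 min) are diluted to 5% v/v and mixed 1:1 with twofold peptide dilutions. After 1 h at 37 °C, plates are spun and the diluted supernatant is read at 540 nm. PBS sets 0% and 0.1% Triton X-100 sets 100% hemolysis. MIC is by OD600 broth microdilution, 18 h, 37 °C.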

Staphylococcus aureus [4] = assay: Induction of cell membrane disruption in methicillin-resistant Staphylococcus aureus ATCC 33591 assessed as increase in depolarization measured for 30 mins by DiSC3 dye based fluorescence assay; format: organism-based
Method in brief: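 Mid-log cells are washed in 5 mM HEPES then 5 mM glucose. They are resuspended (10⁸ CFU/mL) in HEPES/glucose/KCl 1:1:1 with 2 µM DiSC3. Fluorescence (ex 622, em 670 nm) is monitored 30 min at room temperature until minimal. Peptide is then added and the fluorescence rise followed as depolarization. Three trials, each in duplicate.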

Staphylococcus aureus [5] = assay: Induction of cell membrane disruption in methicillin-resistant Staphylococcus aureus ATCC 33591 assessed as increase in PI-positive cells at 5 ug/ml incubated for 2 hrs by DAPI and PI dye based fluorescence microscopy; format: organism-based
Method in brief: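 Mid-log MRSA is incubated at 37 °C with peptide (5 µg/mL); the methods give 4 h and the legend gives 2 h. Cells are pelleted (3000g, 15 min) and PBS-washed. They are stained with DAPI (10 µg/mL, 0 °C, 15 min, dark), washed, then stained with PI (5 µg/mL). Untreated cells serve as controls. Imaged by optical microscopy at 100×.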

Staphylococcus aureus [6] = assay: Bactericidal activity against methicillin-resistant Staphylococcus aureus ATCC 33591 assessed as reduction in bacterial colonies formation at 12.5 ug/ml incubated for 120 min followed by dilution of the suspension and further incubation for 20 hrs on agar plate by time kill assay; format: functional, organism-based
Method in brief: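 Bacteria are exposed to a range of peptide concentrations and sampled at 0, 10, 20, 30, 60 and 120 min. At each time point 100 µL of suspension is taken, diluted, and plated on agar for 20 h at 37 °C. Colonies are counted and expressed as log CFU/mL versus time. Done in triplicate.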

| Compound | MIC (Staphylococcus aureus [1]) [µg/mL] | further results |
| --- | --- | --- |
| CCCCCCCCCCCCCCCC(=O)N[C@@H](CCCCN)C(=O)NCCN([C@@H](C)C(=O)NCCN([C@@H](C)C(=O)NCCN([C@@H](C)C(N)=O)S(=O)(=O)c1ccccc1)S(=O)(=O)c1ccccc1)S(=O)(=O)c1ccccc1 | 10 (≈ 8.72 µM) | – |
| CCCCCCCCCCCCCCCC(=O)N[C@@H](CCCCN)C(=O)NCCN([C@@H](C)C(=O)NCCN([C@@H](C)C(N)=O)S(=O)(=O)c1ccc(Br)cc1)S(=O)(=O)c1ccc(Br)cc1 | 5 (≈ 4.76 µM) | – |
| CCCCCCCCCCCCCC(=O)N[C@@H](CCCCN)C(=O)NCCN([C@@H](C)C(N)=O)S(=O)(=O)c1ccc(Cl)cc1 | 5 (≈ 7.76 µM) | – |
| CCCCCCCCCCCCCCCC(=O)N[C@@H](CCCCN)C(=O)NCCN([C@@H](C)C(=O)NCCN([C@@H](C)C(=O)NCCN([C@@H](C)C(N)=O)S(=O)(=O)c1ccc(Br)cc1)S(=O)(=O)c1ccc(Br)cc1)S(=O)(=O)c1ccc(Br)cc1 | > 25 | – |
| CCCCCCCCCC(=O)N[C@@H](CCCCN)C(=O)NCCN([C@@H](C)C(N)=O)S(=O)(=O)c1ccc(Cl)cc1 | > 25 | – |
| CCCCCCCC(=O)N[C@@H](CCCCN)C(=O)NCCN([C@@H](C)C(N)=O)S(=O)(=O)c1ccc(Cl)cc1 | > 25 | – |
| CCCCCCCCCCCCCCCC(=O)N[C@@H](CCCCN)C(=O)NCCN([C@@H](C)C(N)=O)S(=O)(=O)c1ccc(Br)cc1 | 2 (≈ 2.79 µM) | – |
| CCCCCCCCCCCCCCCC(=O)N[C@@H](CCCCN)C(=O)NCCN([C@@H](C)C(=O)NCCN([C@@H](C)C(N)=O)S(=O)(=O)c1ccccc1)S(=O)(=O)c1ccccc1 | 2 (≈ 2.24 µM) | – |
| CCCCCCCCCCCCCCCC(=O)N[C@@H](CCCCN)C(=O)NCCN([C@@H](C)C(N)=O)S(=O)(=O)c1ccccc1 | 5 (≈ 7.84 µM) | – |
| CCCCCCCCCCCC(=O)N[C@@H](CCCCN)C(=O)NCCN([C@@H](C)C(N)=O)S(=O)(=O)c1ccc(Cl)cc1 | 5 (≈ 8.11 µM) | – |
| CCCCCCCCCCCCCCCC(=O)N[C@@H](CCCCN)C(=O)NCCN([C@@H](C)C(=O)NCCN([C@@H](C)C(=O)NCCN([C@@H](C)C(N)=O)S(=O)(=O)c1ccc(Cl)cc1)S(=O)(=O)c1ccc(Cl)cc1)S(=O)(=O)c1ccc(Cl)cc1 | > 25 | – |
| CCCCCCCCCCCCCCCC(=O)N[C@@H](CCCCN)C(=O)NCCN([C@@H](C)C(=O)NCCN([C@@H](C)C(N)=O)S(=O)(=O)c1ccc(Cl)cc1)S(=O)(=O)c1ccc(Cl)cc1 | 10 (≈ 10.4 µM) | – |
| CCCCCCCCCCCCCCCC(=O)N[C@@H](CCCCN)C(=O)NCCN([C@@H](C)C(N)=O)S(=O)(=O)c1ccc(Cl)cc1 | 1 (≈ 1.49 µM) | HC50 at 1 h [2]: 62.5 µg/mL; selectivity ratio [3]: 62.5; Activity (Staphylococcus aureus [4]): Active; Activity (Staphylococcus aureus [5]): Active; Activity (Staphylococcus aureus [6]): Active |
